Assay outcomes: PubChem BioAssay, Johns Hopkins Ion Channel Center
This is a sample that favours compounds with a hit; in the whole collection about 3.7% have one here.
hERG protect – hERG rescue from dofetilide block, primary screen, cell-based, CHO-hERG, FluxOR thallium flux, dofetilide IC70; AID 1511, 2009; activation (rescue from dofetilide block), less the hit threshold, % at 10 µM; hit rate 0.51% among 310,000; dofetilide IC70 present; Voltage-gated inwardly rectifying potassium channel KCNH2 (Homo sapiens), Q12809;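 active = activation above the mean of controls blocked by dofetilide plus 5 SD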;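 also: thallium influx through hERG after potassium depolarization seen as dye fluorescence rise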
KCNQ1 inh – inhibitors of human KCNQ1 channel, primary screen, cell-based, thallium flux, high-throughput. Potassium voltage-gated channel subfamily KQT member 1 (Homo sapiens), P51787. CHO-K1 KCNQ1, FluxOR thallium flux fluorescence; stronger effect = higher value. B-score at 10 µM. hit rate 1.3% among 310,000. AID 2642, 2010;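 active = compounds whose thallium flux B-score, printed positive for inhibition, exceeds three library SD while starting fluorescence stays within three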;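 also: channel opened by potassium depolarization with thallium stimulus after 20 min compound exposure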
KCNK9 inh – KCNK9 potassium channel inhibitors, primary screen, HEK293 cells, thallium flux; Potassium channel subfamily K member 9 (Homo sapiens), Q9NPC2; FluxOR thallium flux fluorescence; stronger effect = lower value; B-score at 10 µM; hit rate 1.2% among 310,000; AID 488922, 2010;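 active = ratio B-score over 3 SD below the library mean, with starting fluorescence within 5 SD of its mean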;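 also: negative B-score means less thallium flux so channel inhibition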
Target sequence (Q9NPC2 whole entry, looked up): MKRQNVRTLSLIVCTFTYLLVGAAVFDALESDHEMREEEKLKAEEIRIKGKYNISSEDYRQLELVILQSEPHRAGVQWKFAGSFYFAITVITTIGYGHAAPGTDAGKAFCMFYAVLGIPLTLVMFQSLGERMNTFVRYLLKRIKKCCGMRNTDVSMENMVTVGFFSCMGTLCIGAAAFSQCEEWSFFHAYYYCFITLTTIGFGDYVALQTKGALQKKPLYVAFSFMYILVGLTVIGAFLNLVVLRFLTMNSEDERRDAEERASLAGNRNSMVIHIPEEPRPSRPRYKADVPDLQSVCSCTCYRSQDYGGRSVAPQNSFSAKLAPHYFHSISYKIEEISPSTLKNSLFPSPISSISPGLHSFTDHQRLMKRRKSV
KCNK3 inh – human KCNK3 channel inhibitors, primary screen, CHO cells, FluxOR thallium flux, B-score. FluxOR fluorescence; stronger effect = lower value. B-score at 10 µM. hit rate 0.84% among 340,000. AID 602410, 2012;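 active = B-score under library mean minus 4 SD, starting fluorescence ratio at most library mean plus 5 SD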;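 also: more negative B-score means stronger inhibition of thallium flux through KCNK3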
KCNQ1 pot – potentiators or activators of KCNQ1 channel, primary screen, cell-based, thallium flux, high-throughput; B-score at 10 µM; CHO-K1 KCNQ1, thallium flux FluxOR fluorescence; stronger effect = higher value; hit rate 0.35% among 310,000; Potassium voltage-gated channel subfamily KQT member 1 (Homo sapiens), P51787;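 active = fluorescence ratio B-score, a plate-corrected score, at least three library SD, with initial intensity B-score within 5 SD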
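Medium – assay buffer, equal DMSO in all wells · Material – CHO-K1 cell line with stable KCNQ1 potassium channel expression · Signal – kinetic FluxOR thallium fluorescence, 10-s 1-Hz baseline, 110-s post-stimulus read · Compound – single concentration per compound, DMSO matched to controls · Schedule – 37 °C overnight plating, 90-min dark dye load, 20-min compound pretreatment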
Kir21 block – inhibitors of mouse Kir2.1 inward-rectifier potassium channel. B-score at 10 µM. HEK293-Kir2.1, FluxOR thallium flux fluorescence; stronger effect = lower value. Inward rectifier potassium channel 2 (Mus musculus), P35561. hit rate 0.85% among 310,000;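 active = fluorescence ratio B-score at or below minus 3 SD of library scores, with starting-brightness B-score within 2 SD, cut at about -4.2 in these data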;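 also: channel flux triggered by added potassium and thallium sulfate stimulus; B-score of peak minus minimum fluorescence over baseline after thallium stimulus; more negative B-score means stronger Kir2.1 block with less thallium influx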
KCNK3 inh conf – retest of human KCNK3 channel inhibitors, confirmation, CHO cells, FluxOR thallium flux, triplicate. shares compounds with KCNK3 inh. FluxOR fluorescence; 0% buffer, 100% carvedilol maximal block. ratio percent of control, % at 10 µM. hit rate 99% among 2,400. AID 651638, 2012;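 active = ratio percent of control, averaged over triplicates, above buffer control mean plus 5 SD, cut at about 64% in these data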;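 also: ratio is the fluorescence rise from min to max over baseline after thallium stimulus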
KCNK3 uninduced – thallium flux inhibition in non-induced cells, primary screen, counter-screen for KCNK3 inhibitor project, cell-based, non-induced KCNK3 line, FluxOR thallium, triplicate; shares compounds with KCNK3 inh; non-induced KCNK3 parental cells; stronger effect = lower value; thallium flux ratio (lower = more inhibition) at 10 µM; hit rate 40% among 2,400; AID 651747, 2012;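 active = thallium flux ratio, averaged over three wells, more than 5 SD below the buffer control mean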;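 also: host cells are CHO cells without KCNK3 induction; ratio is peak minus trough fluorescence over baseline then normalized to buffer controls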
Numbers without * were called inactive; i = inactive; . = not tested or not shown.

SMILES | hERG protect | KCNQ1 inh | KCNK9 inh | KCNK3 inh | KCNQ1 pot | Kir21 block | KCNK3 inh conf | KCNK3 uninduced
O=C(Nc1ccc(Br)c(C(F)(F)F)c1)c1ccc(C(F)(F)F)cc1 | -23 | 12* | i | -10* | i | 0.81 | 119* | 0.1*
O=C(O)c1ccc(S(=O)(=O)NCC2CCCCC2)cc1 | -6 | i | i | i | i | -0.32 | . | .
COc1ccc(C(=O)CC(=O)C(=O)Nc2cc(Cl)c(OC)cc2OC)cc1 | -7 | i | i | i | i | -1 | . | .
COC(=O)C(Cc1ccc(O)cc1)NC(=O)C(CC(=O)OC(C)(C)C)NC(=O)OC(C)(C)C (stereo unspecified) | -9 | i | i | i | i | 2.2 | . | .
CCOC(=O)c1cc2occc2n1Cc1c(F)cccc1Cl | -12 | i | i | -9.8* | i | -1.3 | 77* | i
O=C(O)CCCC(=O)N1CC(=O)Nc2ccccc21 | 0 | i | i | i | i | 0.13 | . | .
COC(=O)c1ccc2c(c1)C(C)(C)C(/C=C/c1ccc(OC)c(OC)c1OC)=[N+]2C | -28 | 7* | i | -12* | i | -7.2* | 117* | 0.09*
CC(=O)Nc1cccc(-c2nnc(-c3ccccc3)o2)c1 | -14 | i | i | i | i | -1.2 | . | .
OC1CNc2c(ccc3ccccc23)C1 (stereo unspecified) | . | . | . | i | . | . | . | .
O=C(CN1CCCN(S(=O)(=O)c2ccc(F)cc2)CC1)Nc1cccc(F)c1 | -7 | i | -6.7* | -12* | i | -0.25 | 92* | i
CC(C)CCC[C@@H](C)[C@H]1CC[C@H]2[C@@H]3C(=O)C=C4C[C@@H](O)CC[C@]4(C)[C@H]3CC[C@]12C | -6 | i | i | i | i | -1 | . | .
COc1cccc(CN2CCN(S(=O)(=O)c3ccc(Cl)s3)CC2)c1 | -4 | i | i | -9.2* | i | 0.02 | 116* | 0.13*
O=C(COc1ccc(Br)cc1)Nc1ccncc1 | -13 | i | i | i | i | 3 | . | .
CN(C(=S)Nc1ccc(F)cc1)C(c1ccccc1)c1ccccc1 | -12 | i | i | -11* | i | 0.77 | 115* | i
CSc1ccc(CN(C)C(=O)COc2ccc(C(=O)c3ccccc3)cc2)cc1 | -7 | i | i | -9.4* | i | 1.7 | 101* | i
CCn1nnc2cc(C(=O)NCCc3ccccc3F)ccc21 | -4 | i | i | i | i | -1.3 | . | .
CCc1ccc2c(c1)C1(NN=C(c3cccc4ccccc34)S1)C(=O)N2 (stereo unspecified) | -2 | 15* | i | -13* | i | -0.66 | 149* | 0.13*
CCNC(=S)NNC(=O)c1ccccn1 | -9 | i | i | i | i | 0.66 | . | .
COC(=O)c1cn(C(=O)c2ccccc2Cl)c2ccccc12 | -5 | i | i | i | i | 0.53 | . | .
Cc1nn(-c2ccc3ccccc3c2)c(=O)c2ccccc12 | -10 | i | i | -8.9* | i | -0.21 | 92* | i
COc1ccc(/C=C2/Sc3ccc(C(=O)NCCCN4CCOCC4)cc3NC2=O)cc1OC | -12 | i | i | i | i | -1 | . | .
N#Cc1cn(CCCOc2ccccc2)c2ccccc12 | -7 | i | i | -9.5* | i | -3.9 | 115* | 0.14*
CC1CCN(S(=O)(=O)c2ccc3ncn(CC(=O)N(C)Cc4ccccc4)c(=O)c3c2)CC1 | -2 | i | i | -13* | i | -0.02 | 72* | i
O=C(c1cccnc1)N1CCCC(Nc2ccc(F)cc2)C1 (stereo unspecified) | -8 | i | i | i | i | -0.62 | . | .
Cc1ccc2cc(C#N)c(N3CCCC3)nc2c1C | -1 | i | i | i | i | 2 | . | .
SMILES | hERG protect | KCNQ1 inh | KCNK9 inh | KCNK3 inh | KCNQ1 pot | Kir21 block | KCNK3 inh conf | KCNK3 uninduced
CCCC(=O)c1c[nH]c(C(=O)NCCc2ccccn2)c1 | -6 | i | i | -11* | i | 0.84 | 70* | i
Cc1ccc(C(=O)c2cnc3ccccc3c2-c2ccccc2)cc1 | -5 | i | i | -9.8* | i | -0.37 | 118* | 0.13*
Cc1cccc(OCC(O)Cn2c(N3CCCCC3)nc3c2c(=O)n(C)c(=O)n3C)c1 (stereo unspecified) | -1 | i | i | i | i | 0.99 | . | .
COc1cccc(NC(=O)CN(C)C(=O)/C=C/c2cn(-c3ccccc3)nc2-c2ccc(C)cc2)c1 | -28 | 10* | i | -8.7* | i | -1.7 | 92* | i
Cc1cc(/C=N/NC(=O)c2ccccn2)c(C)n1-c1cccc([N+](=O)[O-])c1 | -3 | i | i | -9* | i | 0.9 | 88* | i
Cc1ccc(OC(=O)c2cccc(S(=O)(=O)N3CCCC3)c2)c(-n2nc3ccccc3n2)c1 | -6 | i | i | -9.3* | i | -0.52 | 110* | i
COc1cc(OC)cc(C(=O)N[C@H](C(=O)Nc2nc(-c3ccc(F)c(F)c3)cs2)C(C)C)c1 | -6 | i | i | -11* | i | 1.8 | 100* | i
CCOc1ccc(S(=O)(=O)N2CCN(C(=O)c3ccccc3Cc3ccccc3)CC2)cc1 | -10 | i | i | i | i | 1.7 | . | .
Cc1ccccc1CSCc1nc2ccccc2[nH]1 | -8 | i | i | i | i | -0.07 | . | .
Cc1cccc(-n2ncc3c(N)ncnc32)c1 | -4 | i | i | i | i | 1.2 | . | .
